Results published in article PMC9359741 (Clinical Cancer Research, 2022).
Read-outs that look alike come from different tables or passages of the source.

Assays:
[1] = test system: selected advanced solid tumors; assay: Phase 1b efficacy; type: in vivo, human; conditions: for ORR, % (95% CI) / ir-ORR, % (95% CI): confirmed
Procedure, shortened: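 Oral test compound 200–400 mg QD plus anti-PD-1 antibody 2 mg/kg IV Q3W in patients with measurable or evaluable disease. Investigator assessed best response per RECIST v1.1, with immune-related response also evaluated. ORR used confirmed responses with two-sided 95% CI (Clopper–Pearson exact binomial). All patients receiving ≥1 dose were analysed. PD-L1 status came from screening tissue tested locally.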

[2] = test system: patients with selected advanced solid tumors; type: in vivo, human
Procedure, shortened: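 Adults (≥18 y) with histologically or cytologically confirmed selected advanced solid tumours. Oral test compound started at 200 mg QD, with planned escalation to 400 mg QD, plus anti-PD-1 antibody 2 mg/kg IV every 3 weeks. DLT incidence defined the MTD (DLT criteria in supplement). AEs and lab abnormalities were graded by CTCAE v4.03 in all patients given ≥1 dose and summarized descriptively.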

[3] = Phase 1b, ARRY-382 200 mg, N = 6

Cc1cccc(Cn2nc(C3CC3)c3c(NC(=O)c4cnc5cc(OCCN6CCN(C)CC6)ccn45)cccc32)n1 [ARRY-382]
Median OS ([1]; 200-mg cohort): 14.7 [95% CI, 5.2–not reached (NR)] months
Median PFS ([1]; 200-mg cohort): 4.7 (95% CI, 1.4–33.1) months
Median irPFS per irRC ([1]; 200-mg cohort): 3.0 (95% CI, 1.4–16.1) months
DOR of confirmed PR ([1]; 200-mg cohort, 1 patient with MSI-High PDA): 29.2 months
Median OS ([1]; 300-mg cohort): 6.5 (95% CI, 1.0–NR) months
Median PFS ([1]; 300-mg cohort): 2.3 (95% CI, 1.3–5.7) months
Median irPFS per irRC ([1]; 300-mg cohort): 2.5 (95% CI, 1.4–7.1) months
DOR of confirmed PR ([1]; 300-mg cohort, 1 patient with ovarian cancer): 3.1 months
Median OS ([1]; 400-mg cohort): 7.4 (95% CI, 2.1–14.1) months
Median PFS ([1]; 400-mg cohort): 1.4 (95% CI, 0.5–2.6) months
Median irPFS per irRC ([1]; 400-mg cohort): 1.3 (95% CI, 0.5–1.5) months
Best overall response: CR ([1]; ARRY-382 200 mg, N = 6): 0 (0.0) n (%)
Best overall response: NE ([1]; ARRY-382 200 mg, N = 6): 1 (16.7) n (%)
Best overall response: PD ([1]; ARRY-382 200 mg, N = 6): 1 (16.7) n (%)
Best overall response: PR ([1]; ARRY-382 200 mg, N = 6): 1 (16.7) n (%)
Best overall response: SD ([1]; ARRY-382 200 mg, N = 6): 3 (50.0) n (%)
Immune-related best overall response: CR ([1]; ARRY-382 200 mg, N = 6): 0 (0.0) n (%)
Immune-related best overall response: NE ([1]; ARRY-382 200 mg, N = 6): 1 (16.7) n (%)
Immune-related best overall response: PD ([1]; ARRY-382 200 mg, N = 6): 1 (16.7) n (%)
Immune-related best overall response: PR ([1]; ARRY-382 200 mg, N = 6): 1 (16.7) n (%)
Immune-related best overall response: SD ([1]; ARRY-382 200 mg, N = 6): 3 (50.0) n (%)
Best overall response: CR ([1]; ARRY-382 300 mg, N = 6): 0 (0.0) n (%)
Best overall response: NE ([1]; ARRY-382 300 mg, N = 6): 0 (0.0) n (%)
Best overall response: PD ([1]; ARRY-382 300 mg, N = 6): 3 (50.0) n (%)
Best overall response: PR ([1]; ARRY-382 300 mg, N = 6): 1 (16.7) n (%)
Best overall response: SD ([1]; ARRY-382 300 mg, N = 6): 2 (33.3) n (%)
Immune-related best overall response: CR ([1]; ARRY-382 300 mg, N = 6): 0 (0.0) n (%)
Immune-related best overall response: NE ([1]; ARRY-382 300 mg, N = 6): 2 (33.3) n (%)
Immune-related best overall response: PD ([1]; ARRY-382 300 mg, N = 6): 0 (0.0) n (%)
Immune-related best overall response: PR ([1]; ARRY-382 300 mg, N = 6): 1 (16.7) n (%)
Immune-related best overall response: SD ([1]; ARRY-382 300 mg, N = 6): 3 (50.0) n (%)
Best overall response: CR ([1]; ARRY-382 400 mg, N = 7): 0 (0.0) n (%)
Best overall response: NE ([1]; ARRY-382 400 mg, N = 7): 2 (28.6) n (%)
Best overall response: PD ([1]; ARRY-382 400 mg, N = 7): 5 (71.4) n (%)
Best overall response: PR ([1]; ARRY-382 400 mg, N = 7): 0 (0.0) n (%)
Best overall response: SD ([1]; ARRY-382 400 mg, N = 7): 0 (0.0) n (%)
Immune-related best overall response: CR ([1]; ARRY-382 400 mg, N = 7): 0 (0.0) n (%)
Immune-related best overall response: NE ([1]; ARRY-382 400 mg, N = 7): 4 (57.1) n (%)
Immune-related best overall response: PD ([1]; ARRY-382 400 mg, N = 7): 1 (14.3) n (%)
Immune-related best overall response: PR ([1]; ARRY-382 400 mg, N = 7): 0 (0.0) n (%)
Immune-related best overall response: SD ([1]; ARRY-382 400 mg, N = 7): 2 (28.6) n (%)
Best overall response: CR ([1]; Total, N = 19): 0 (0.0) n (%)
Best overall response: NE ([1]; Total, N = 19): 3 (15.8) n (%)
Best overall response: PD ([1]; Total, N = 19): 9 (47.4) n (%)
Best overall response: PR ([1]; Total, N = 19): 2 (10.5) n (%)
Best overall response: SD ([1]; Total, N = 19): 5 (26.3) n (%)
Immune-related best overall response: CR ([1]; Total, N = 19): 0 (0.0) n (%)
Immune-related best overall response: NE ([1]; Total, N = 19): 7 (36.8) n (%)
Immune-related best overall response: PD ([1]; Total, N = 19): 2 (10.5) n (%)
Immune-related best overall response: PR ([1]; Total, N = 19): 2 (10.5) n (%)
Immune-related best overall response: SD ([1]; Total, N = 19): 8 (42.1) n (%)
ORR, % (95% CI) ([1]; ARRY-382 200 mg, N = 6): 16.7 (0.4–64.1) %
ir-ORR, % (95% CI) ([1]; ARRY-382 200 mg, N = 6): 16.7 (0.4–64.1) %
ORR, % (95% CI) ([1]; ARRY-382 300 mg, N = 6): 16.7 (0.4–64.1) %
ir-ORR, % (95% CI) ([1]; ARRY-382 300 mg, N = 6): 16.7 (0.4–64.1) %
ORR, % (95% CI) ([1]; ARRY-382 400 mg, N = 7): 0.0 (0.0–41.0) %
ir-ORR, % (95% CI) ([1]; ARRY-382 400 mg, N = 7): 0.0 (0.0–41.0) %
ORR, % (95% CI) ([1]; Total, N = 19): 10.5 (1.3–33.1) %
ir-ORR, % (95% CI) ([1]; Total, N = 19): 10.5 (1.3–33.1) %
Patients with DLTs ([2]; 300-mg cohort: Grade 3 acute pancreatitis): 1/6
Patients with DLTs ([2]; 400-mg cohort: Grade 2 increased CPK, Grade 3 increased ALT, AST and bilirubin): 2/7
MTD (and RP2D) of ARRY-382 in combination with pembrolizumab ([2]; Phase 1b): 300 mg QD
Patients with a Grade 4 AE ([2]; Phase 1b): 6 (31.6%) n (%)
Patients with a grade 3 AE ([2]; Phase 1b): 9 (47.4%) n (%)
Patients with ≥1 TEAE ([2]; Phase 1b): 94.7%
Permanently discontinued due to AEs ([2]; Phase 1b): 2 (10.5%) n (%)
Deaths ([2]; Phase 1b, 12 due to disease progression, 3 for reasons unknown): Fifteen
ARRY-382-related grade ≥3 AEs ([2]; Phase 1b, 200-mg cohort): 50.0%
Discontinued due to AEs (primary reason) ([2]; Phase 1b, 200-mg cohort, one patient): 16.7%
ARRY-382-related grade ≥3 AEs ([2]; Phase 1b, 300-mg cohort): 100.0%
ARRY-382-related SAE (Grade 3 ALT and AST increased) ([2]; Phase 1b, 300-mg cohort, one patient): 16.7%
ARRY-382-related grade ≥3 AEs ([2]; Phase 1b, 400-mg cohort): 42.9%
ARRY-382-related AEs: ALT increased [2, 3]: 2 (33.3) n (%)
ARRY-382-related AEs: AST increased [2, 3]: 1 (16.7) n (%)
